# Tested on: Fibroblast
# Assay: Multiplex assay against human fibroblast
# Type: toxicity, cell-based
# Method in brief: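 Cells stained live at seeding with Hoechst33342, BioTracker Green Microtubule Cytoskeleton Dye, MitoTracker Red and Annexin V Alexa Fluor 680 were imaged on a CQ1 microscope at 37°C and 5% CO2 after compound addition. Their classification by CellPathfinder machine-learning gating ran from Hoechst high-intensity objects versus normal cells, to healthy, pyknosed or fragmented nuclei among normal cells, to mitotic or apoptotic among pyknosed cells. Tubulin, mitochondrial-mass and membrane-permeability phenotypes are per cents of healthy-nucleus cells.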
# [1] = 12 h, 1 µM, compound concentration 1 uM, replicate 1
# [2] = 12 h, 1 µM, compound concentration 1 uM, replicate 2
# [3] = 12 h, 10 µM, compound concentration 10 uM, replicate 1
# [4] = 12 h, 10 µM, compound concentration 10 uM, replicate 2
# [5] = 24 h, 1 µM, compound concentration 1 uM, replicate 1
# [6] = 24 h, 1 µM, compound concentration 1 uM, replicate 2
# [7] = 24 h, 10 µM, compound concentration 10 uM, replicate 1
# [8] = 24 h, 10 µM, compound concentration 10 uM, replicate 2
# [9] = 48 h, 1 µM, compound concentration 1 uM, replicate 1
# [10] = 48 h, 1 µM, compound concentration 1 uM, replicate 2
# [11] = 48 h, 10 µM, compound concentration 10 uM, replicate 1
# [12] = 48 h, 10 µM, compound concentration 10 uM, replicate 2
compound,measurement,setting,value
O=C(NCCN1CCC(n2c(=O)[nH]c3cc(Cl)ccc32)CC1)c1ccc(F)cc1 [HALOPEMIDE],Population Apoptotic (%),[1],32%
same,Population Fragmented Nuclei (%),[1],11%
same,Population Healthy Nuclei (%),[1],62%
same,Population Hoechst High Intensity Objects (%),[1],0%
same,Population Membrane Permeable-Phenotype (%),[1],1%
same,Population Mitochondria Different-Phenotype (%),[1],10%
same,Population Mitotic Cells (%),[1],67%
same,Population Normal (%),[1],99%
same,Population Pyknosed Nuclei (%),[1],26%
same,Population Tubulin-Different-Phenotype (%),[1],29%
same,Total Cell Count,[1],120
same,Population Apoptotic (%),[2],44%
same,Population Fragmented Nuclei (%),[2],27%
same,Population Healthy Nuclei (%),[2],43%
same,Population Hoechst High Intensity Objects (%),[2],7%
same,Population Membrane Permeable-Phenotype (%),[2],10%
same,Population Mitochondria Different-Phenotype (%),[2],0%
same,Population Mitotic Cells (%),[2],56%
same,Population Normal (%),[2],92%
same,Population Pyknosed Nuclei (%),[2],29%
same,Population Tubulin-Different-Phenotype (%),[2],56%
same,Total Cell Count,[2],92
same,Population Apoptotic (%),[3],55%
same,Population Fragmented Nuclei (%),[3],15%
same,Population Healthy Nuclei (%),[3],54%
same,Population Hoechst High Intensity Objects (%),[3],3%
same,Population Membrane Permeable-Phenotype (%),[3],0%
same,Population Mitochondria Different-Phenotype (%),[3],17%
same,Population Mitotic Cells (%),[3],44%
same,Population Normal (%),[3],96%
same,Population Pyknosed Nuclei (%),[3],30%
same,Population Tubulin-Different-Phenotype (%),[3],77%
same,Total Cell Count,[3],204
same,Population Apoptotic (%),[4],31%
same,Population Fragmented Nuclei (%),[4],24%
same,Population Healthy Nuclei (%),[4],34%
same,Population Hoechst High Intensity Objects (%),[4],4%
same,Population Membrane Permeable-Phenotype (%),[4],6%
same,Population Mitochondria Different-Phenotype (%),[4],14%
same,Population Mitotic Cells (%),[4],68%
same,Population Normal (%),[4],95%
same,Population Pyknosed Nuclei (%),[4],41%
same,Population Tubulin-Different-Phenotype (%),[4],87%
same,Total Cell Count,[4],148
same,Population Apoptotic (%),[5],58%
same,Population Fragmented Nuclei (%),[5],16%
same,Population Healthy Nuclei (%),[5],69%
same,Population Hoechst High Intensity Objects (%),[5],3%
same,Population Membrane Permeable-Phenotype (%),[5],1%
same,Population Mitochondria Different-Phenotype (%),[5],9%
same,Population Mitotic Cells (%),[5],41%
same,Population Normal (%),[5],96%
same,Population Pyknosed Nuclei (%),[5],13%
same,Population Tubulin-Different-Phenotype (%),[5],38%
same,Total Cell Count,[5],128
same,Population Apoptotic (%),[6],37%
same,Population Fragmented Nuclei (%),[6],32%
same,Population Healthy Nuclei (%),[6],41%
same,Population Hoechst High Intensity Objects (%),[6],10%
same,Population Membrane Permeable-Phenotype (%),[6],5%
same,Population Mitochondria Different-Phenotype (%),[6],8%
same,Population Mitotic Cells (%),[6],62%
same,Population Normal (%),[6],90%
same,Population Pyknosed Nuclei (%),[6],26%
same,Population Tubulin-Different-Phenotype (%),[6],59%
same,Total Cell Count,[6],100
same,Population Apoptotic (%),[7],67%
same,Population Fragmented Nuclei (%),[7],23%
same,Population Healthy Nuclei (%),[7],51%
same,Population Hoechst High Intensity Objects (%),[7],5%
same,Population Membrane Permeable-Phenotype (%),[7],0%
same,Population Mitochondria Different-Phenotype (%),[7],28%
same,Population Mitotic Cells (%),[7],32%
same,Population Normal (%),[7],95%
same,Population Pyknosed Nuclei (%),[7],24%
same,Population Tubulin-Different-Phenotype (%),[7],78%
same,Total Cell Count,[7],220
same,Population Apoptotic (%),[8],41%
same,Population Fragmented Nuclei (%),[8],26%
same,Population Healthy Nuclei (%),[8],38%
same,Population Hoechst High Intensity Objects (%),[8],6%
same,Population Membrane Permeable-Phenotype (%),[8],12%
same,Population Mitochondria Different-Phenotype (%),[8],32%
same,Population Mitotic Cells (%),[8],58%
same,Population Normal (%),[8],93%
same,Population Pyknosed Nuclei (%),[8],35%
same,Population Tubulin-Different-Phenotype (%),[8],94%
same,Total Cell Count,[8],140
same,Population Apoptotic (%),[9],52%
same,Population Fragmented Nuclei (%),[9],14%
same,Population Healthy Nuclei (%),[9],68%
same,Population Hoechst High Intensity Objects (%),[9],3%
same,Population Membrane Permeable-Phenotype (%),[9],4%
same,Population Mitochondria Different-Phenotype (%),[9],7%
same,Population Mitotic Cells (%),[9],47%
same,Population Normal (%),[9],96%
same,Population Pyknosed Nuclei (%),[9],17%
same,Population Tubulin-Different-Phenotype (%),[9],36%
same,Total Cell Count,[9],128
same,Population Apoptotic (%),[10],35%
same,Population Fragmented Nuclei (%),[10],38%
same,Population Healthy Nuclei (%),[10],43%
same,Population Hoechst High Intensity Objects (%),[10],4%
same,Population Membrane Permeable-Phenotype (%),[10],14%
same,Population Mitochondria Different-Phenotype (%),[10],4%
same,Population Mitotic Cells (%),[10],64%
same,Population Normal (%),[10],95%
same,Population Tubulin-Different-Phenotype (%),[10],63%
same,Total Cell Count,[10],99
same,Population Apoptotic (%),[11],80%
same,Population Fragmented Nuclei (%),[11],32%
same,Population Healthy Nuclei (%),[11],50%
same,Population Hoechst High Intensity Objects (%),[11],10%
same,Population Membrane Permeable-Phenotype (%),[11],0%
same,Population Mitochondria Different-Phenotype (%),[11],35%
same,Population Mitotic Cells (%),[11],19%
same,Population Normal (%),[11],89%
same,Population Pyknosed Nuclei (%),[11],17%
same,Population Tubulin-Different-Phenotype (%),[11],77%
same,Total Cell Count,[11],229
same,Population Apoptotic (%),[12],48%
same,Population Fragmented Nuclei (%),[12],35%
same,Population Healthy Nuclei (%),[12],45%
same,Population Hoechst High Intensity Objects (%),[12],5%
same,Population Membrane Permeable-Phenotype (%),[12],10%
same,Population Mitochondria Different-Phenotype (%),[12],15%
same,Population Mitotic Cells (%),[12],52%
same,Population Normal (%),[12],94%
same,Population Pyknosed Nuclei (%),[12],19%
same,Population Tubulin-Different-Phenotype (%),[12],96%
same,Total Cell Count,[12],136

# — ChEMBL document CHEMBL5058577, “EUbOPEN Chemogenomics Library 2 (Multiplex)” (2022)
